In article PMC7649717 (Analytical chemistry, 2020) one finds Kd data, which are given here for one molecule.

Common to all, as to assay: isothermal titration calorimetry
Conditions in all cases: PBS, 298 K, 30 μM protein; GFP fusion
Background: ITC needs no label: the signal is the heat of the interaction.

The target of assay [1] is T1, GFP-RBP(L19A); ribose binding protein (RBP) (Escherichia coli, UniProt P02925, L44A/Q260A).
T1 sequence (P02925 26-296 L44A/Q260A): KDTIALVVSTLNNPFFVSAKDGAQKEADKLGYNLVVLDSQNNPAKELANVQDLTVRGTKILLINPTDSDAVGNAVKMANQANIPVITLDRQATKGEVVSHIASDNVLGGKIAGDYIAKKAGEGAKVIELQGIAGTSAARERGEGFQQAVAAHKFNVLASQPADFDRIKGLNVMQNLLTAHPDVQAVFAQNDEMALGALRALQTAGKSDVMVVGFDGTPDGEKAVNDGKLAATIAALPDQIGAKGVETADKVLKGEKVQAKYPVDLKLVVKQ

The target in assay [2] is T2, GFP-RBP(L19A); ribose binding protein (RBP) (Escherichia coli, UniProt P02925, L44A/T160A/Q260A).
T2 sequence (P02925 26-296 L44A/T160A/Q260A): T1 sequence (P02925 26-296 L44A/Q260A) with T135A

The target in assay [3] is T3, GFP-RBP(L19A); ribose binding protein (RBP) (Escherichia coli, UniProt P02925, L44A).
T3 sequence (P02925 26-296 L44A): T1 sequence (P02925 26-296 L44A/Q260A) with A235Q
In a few lines:
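GFP-RBP(L19A) expressed in E. coli BL21(DE3) and Ni-affinity purified with on-column 8 M urea unfolding and refolding to strip endogenous ribose, then size-exclusion in PBS. ITC at 298 K: cell held 30 μM protein in PBS against a deionized water reference; ribose at 10x protein concentration in PBS. Kd came from nonlinear regression fits of the binding isotherms.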

Substitutions are numbered along the chain they refer to.

One may read the Kd as the equilibrium constant for the complex coming apart.

Take `OC1OC[C@@H](O)[C@@H](O)[C@H]1O` (stereo partly drawn) [ribose]: the results for the Kd in assay [1], in assay [2] and in assay [3] were 10 µM, 130 µM and 0.3 ± 0.1 µM, respectively.
